Columns and labels:
[1] = molecular target: Tyrosine-protein kinase ABL1 (Homo sapiens, UniProt P00519); assay: Inhibition of ABL Lys1 labeling site in human Huh-7 cell lysate at 1 uM by KiNativ Profiling analysis relative to control; format: subcellular
[2] = Cmax in Swiss albino mouse at 10 mg/kg, po measured upto 24 hrs by LC/MS/MS analysis; format: ADME, organism-based; conditions: in vivo
[3] = molecular target: Serine/threonine-protein kinase 26 (Homo sapiens) (UniProt Q9P289); assay: Inhibition of MST4 Lys1 labeling site in human A-375 cells at 5 uM by KiNativ Profiling analysis relative to control; format: cell-based
[4] = system: BaF3; assay: Antiproliferative activity against parental mouse BaF3 cells harbouring Bcr/Abl assessed reduction in cell viability measured after 48 hrs by Celltiter-glo assay; format: functional, cell-based; conditions: BaF3, 48 h
In short: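 Cells were grown with serial dilutions of compound for 48 h, and viability was read by CellTiter-Glo. IC50 was derived from the dose–response curve. Parental Ba/F3 cells were grown in the presence of interleukin 3. The BCR-ABL line is BCR-ABL-dependent Ba/F3.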

[5] = molecular target: T1, DNA-PK/Ku70/Ku85 (Homo sapiens) (UniProt P78527+P12956+P13010); assay: Inhibition of DNAPK ATP labeling site harbouring EHPFLVKGGEDLR in human A-375 cells at 0.05 uM by KiNativ Profiling analysis relative to control; format: cell-based
[6] = molecular target: Cyclin-dependent kinase 16 (Homo sapiens) (UniProt Q00536); assay: Inhibition of PCTAIRE1 Lys1 labeling site in human A-375 cells at 5 uM by KiNativ Profiling analysis relative to control; format: cell-based
[7] = molecular target: Proto-oncogene tyrosine-protein kinase Src (Homo sapiens, UniProt P12931); assay: Inhibition of SRC Lys1 labeling site in human A-375 cells at 5 uM by KiNativ Profiling analysis relative to control; format: cell-based
[8] = molecular target: Serine/threonine-protein kinase MRCK beta (Homo sapiens) (UniProt Q9Y5S2); assay: Inhibition of MRCKb in human A-375 cells at 0.05 uM by KiNativ Profiling analysis relative to control; format: cell-based
[9] = molecular target: Dual specificity mitogen-activated protein kinase kinase 2 (Homo sapiens) (UniProt P36507); assay: Inhibition of MAP2K2 Lys1 labeling site in human A-375 cells at 0.5 uM by KiNativ Profiling analysis relative to control; format: cell-based
[10] = molecular target: Serine/threonine-protein kinase MARK2 (Homo sapiens) (UniProt Q7KZI7); assay: Inhibition of MARK2 Lys2 labeling site harbouring FIVHRDLKAENLLLDADMNIK in human A-375 cells at 0.05 uM by KiNativ Profiling analysis relative to control; format: cell-based
[11] = molecular target: T1, DNA-PK/Ku70/Ku85 (Homo sapiens); assay: Inhibition of DNAPK ATP labeling site harbouring EHPFLVKGGEDLR in human A-375 cells at 5 uM by KiNativ Profiling analysis relative to control; format: cell-based
In short: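 Live A375 melanoma cells were treated with compound at 0.5 or 5 μM, then lysed. Lysates were labeled with a lysine-reactive ATP or ADP-biotin probe. The read-out was protection of each kinase probe-labeling site from labeling, relative to control.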

[12] = molecular target: Ribosomal protein S6 kinase alpha-1 (Homo sapiens) (UniProt Q15418); assay: Inhibition of RSK1 domain1 Lys1 labeling site in human A-375 cells at 0.05 uM by KiNativ Profiling analysis relative to control; format: cell-based
[13] = molecular target: T2, Serine/threonine-protein kinase greatwall (Homo sapiens) (UniProt Q96GX5); assay: Inhibition of MASTL ATP Loop labeling site in human A-375 cells at 0.5 uM by KiNativ Profiling analysis relative to control; format: cell-based
T2 sequence (whole entry): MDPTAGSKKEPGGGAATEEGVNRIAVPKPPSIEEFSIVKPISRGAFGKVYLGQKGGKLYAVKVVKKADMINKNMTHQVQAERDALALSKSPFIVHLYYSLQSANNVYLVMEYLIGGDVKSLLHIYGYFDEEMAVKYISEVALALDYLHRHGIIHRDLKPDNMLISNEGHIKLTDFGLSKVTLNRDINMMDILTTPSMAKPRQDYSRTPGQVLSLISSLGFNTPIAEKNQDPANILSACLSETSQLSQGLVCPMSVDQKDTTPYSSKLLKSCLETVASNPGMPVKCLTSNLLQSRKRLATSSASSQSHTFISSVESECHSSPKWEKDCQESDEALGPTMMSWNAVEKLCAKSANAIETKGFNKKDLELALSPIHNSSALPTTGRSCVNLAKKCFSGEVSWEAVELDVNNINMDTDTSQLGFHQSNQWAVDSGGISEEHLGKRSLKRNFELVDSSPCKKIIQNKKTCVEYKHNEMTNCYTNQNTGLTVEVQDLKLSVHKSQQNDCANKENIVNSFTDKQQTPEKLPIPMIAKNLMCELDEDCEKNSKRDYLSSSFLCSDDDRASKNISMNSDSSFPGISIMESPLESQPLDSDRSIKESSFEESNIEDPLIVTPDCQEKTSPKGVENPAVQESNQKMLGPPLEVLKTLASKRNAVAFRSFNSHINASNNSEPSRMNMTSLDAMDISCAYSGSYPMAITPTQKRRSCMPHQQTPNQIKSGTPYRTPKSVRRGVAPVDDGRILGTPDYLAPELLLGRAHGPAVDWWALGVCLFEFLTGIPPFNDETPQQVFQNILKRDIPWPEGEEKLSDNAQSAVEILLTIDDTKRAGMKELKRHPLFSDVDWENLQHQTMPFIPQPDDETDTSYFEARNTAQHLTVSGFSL

[14] = molecular target: Protein kinase C beta type (Homo sapiens) (UniProt P05771); assay: Inhibition of PKCb Lys2 labeling site in human A-375 cells at 0.5 uM by KiNativ Profiling analysis relative to control; format: cell-based
[15] = molecular target: Mitogen-activated protein kinase 14 (Homo sapiens, UniProt Q16539); assay: Inhibition of p38 alpha in human A-375 cells at 5 uM by KiNativ Profiling analysis relative to control; format: cell-based
[16] = molecular target: Serine/threonine-protein kinase WNK2 (Homo sapiens) (UniProt Q9Y3S1); assay: Inhibition of Wnk2 ATP Loop labeling site in human A-375 cells at 0.5 uM by KiNativ Profiling analysis relative to control; format: cell-based
[17] = molecular target: Tyrosine-protein kinase ABL2 (Homo sapiens, UniProt P42684); assay: Inhibition of ARG Lys1 labeling site in human A-375 cells at 0.5 uM by KiNativ Profiling analysis relative to control; format: cell-based
In short: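 Intact A375 melanoma cells were treated with compound at 5 or 0.5 μM, then lysed. Lysate kinases were labeled with a lysine-reactive ATP or ADP-biotin probe (KiNativ). Inhibition is read as protection of each kinase labeling site from probe labeling.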

[18] = molecular target: Serine/threonine-protein kinase Chk2 (Homo sapiens) (UniProt O96017); assay: Inhibition of CHK2 Lys1 labeling site in human A-375 cells at 0.05 uM by KiNativ Profiling analysis relative to control; format: cell-based

Chain of Ribosomal protein S6 kinase alpha-1 (Homo sapiens) (Q15418 whole entry, the tested form may be a part): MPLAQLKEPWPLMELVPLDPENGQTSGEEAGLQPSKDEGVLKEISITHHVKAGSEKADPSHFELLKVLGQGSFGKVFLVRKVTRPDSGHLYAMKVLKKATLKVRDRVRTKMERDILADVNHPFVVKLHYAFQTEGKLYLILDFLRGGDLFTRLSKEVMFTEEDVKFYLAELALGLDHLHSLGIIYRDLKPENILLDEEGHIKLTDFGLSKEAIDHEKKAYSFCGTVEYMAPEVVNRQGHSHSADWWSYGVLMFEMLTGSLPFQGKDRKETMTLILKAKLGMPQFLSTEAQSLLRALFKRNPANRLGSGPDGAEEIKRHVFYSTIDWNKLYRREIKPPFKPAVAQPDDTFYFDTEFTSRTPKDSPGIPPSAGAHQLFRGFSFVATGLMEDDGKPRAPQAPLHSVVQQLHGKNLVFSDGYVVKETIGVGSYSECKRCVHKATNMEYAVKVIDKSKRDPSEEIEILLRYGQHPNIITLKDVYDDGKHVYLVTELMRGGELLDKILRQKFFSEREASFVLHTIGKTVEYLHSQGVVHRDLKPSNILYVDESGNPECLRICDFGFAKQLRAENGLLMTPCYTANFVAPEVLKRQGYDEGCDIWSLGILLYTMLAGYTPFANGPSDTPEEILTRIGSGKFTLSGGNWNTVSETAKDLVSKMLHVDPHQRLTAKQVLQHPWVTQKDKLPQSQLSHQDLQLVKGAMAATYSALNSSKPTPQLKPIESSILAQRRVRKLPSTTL
Chain of Protein kinase C beta type (Homo sapiens) (P05771 2-671 limits assumed): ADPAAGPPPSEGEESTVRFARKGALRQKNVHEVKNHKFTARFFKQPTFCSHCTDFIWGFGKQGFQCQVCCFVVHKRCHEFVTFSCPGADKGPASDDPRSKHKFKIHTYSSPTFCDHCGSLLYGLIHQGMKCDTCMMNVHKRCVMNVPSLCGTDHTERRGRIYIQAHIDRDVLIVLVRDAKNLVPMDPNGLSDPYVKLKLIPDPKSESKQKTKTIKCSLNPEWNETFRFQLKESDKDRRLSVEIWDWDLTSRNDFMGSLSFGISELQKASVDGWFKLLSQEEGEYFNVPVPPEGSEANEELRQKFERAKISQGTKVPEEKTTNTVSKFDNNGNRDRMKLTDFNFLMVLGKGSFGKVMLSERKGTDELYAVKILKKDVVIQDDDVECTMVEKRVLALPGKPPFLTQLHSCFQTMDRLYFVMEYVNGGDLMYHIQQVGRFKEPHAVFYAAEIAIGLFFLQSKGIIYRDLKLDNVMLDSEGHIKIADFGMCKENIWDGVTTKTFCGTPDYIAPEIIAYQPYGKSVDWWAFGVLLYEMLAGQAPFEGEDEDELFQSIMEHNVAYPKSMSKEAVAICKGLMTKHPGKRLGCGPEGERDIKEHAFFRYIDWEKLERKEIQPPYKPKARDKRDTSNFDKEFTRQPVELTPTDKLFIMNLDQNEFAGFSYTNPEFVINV
Chain of Proto-oncogene tyrosine-protein kinase Src (P12931 2-536 limits assumed): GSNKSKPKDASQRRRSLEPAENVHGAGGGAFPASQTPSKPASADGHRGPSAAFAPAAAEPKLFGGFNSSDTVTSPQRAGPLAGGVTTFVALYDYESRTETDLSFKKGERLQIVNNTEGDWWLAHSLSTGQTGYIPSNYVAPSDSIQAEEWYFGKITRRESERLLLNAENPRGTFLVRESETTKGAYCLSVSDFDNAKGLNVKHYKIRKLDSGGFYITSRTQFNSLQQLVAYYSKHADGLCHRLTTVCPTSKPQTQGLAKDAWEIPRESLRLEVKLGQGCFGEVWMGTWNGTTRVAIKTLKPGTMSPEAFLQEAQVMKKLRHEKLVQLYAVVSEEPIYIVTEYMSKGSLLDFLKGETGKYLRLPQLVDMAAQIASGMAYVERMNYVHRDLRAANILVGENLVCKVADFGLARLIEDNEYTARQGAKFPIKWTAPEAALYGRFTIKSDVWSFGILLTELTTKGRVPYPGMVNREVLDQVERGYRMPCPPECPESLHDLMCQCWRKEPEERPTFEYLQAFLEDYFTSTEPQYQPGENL
Chain of Dual specificity mitogen-activated protein kinase kinase 2 (Homo sapiens) (P36507 whole entry): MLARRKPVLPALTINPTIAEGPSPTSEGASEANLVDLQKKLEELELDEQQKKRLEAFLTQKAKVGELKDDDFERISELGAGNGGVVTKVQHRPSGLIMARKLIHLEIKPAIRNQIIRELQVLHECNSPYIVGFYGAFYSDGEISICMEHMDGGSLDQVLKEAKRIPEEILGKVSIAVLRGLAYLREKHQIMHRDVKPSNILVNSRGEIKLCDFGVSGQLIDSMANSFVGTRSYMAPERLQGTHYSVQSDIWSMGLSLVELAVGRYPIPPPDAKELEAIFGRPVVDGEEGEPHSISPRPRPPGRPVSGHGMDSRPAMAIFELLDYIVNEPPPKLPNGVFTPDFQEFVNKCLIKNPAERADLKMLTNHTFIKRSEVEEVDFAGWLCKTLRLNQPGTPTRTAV
Chain of Cyclin-dependent kinase 16 (Homo sapiens) (Q00536 whole entry): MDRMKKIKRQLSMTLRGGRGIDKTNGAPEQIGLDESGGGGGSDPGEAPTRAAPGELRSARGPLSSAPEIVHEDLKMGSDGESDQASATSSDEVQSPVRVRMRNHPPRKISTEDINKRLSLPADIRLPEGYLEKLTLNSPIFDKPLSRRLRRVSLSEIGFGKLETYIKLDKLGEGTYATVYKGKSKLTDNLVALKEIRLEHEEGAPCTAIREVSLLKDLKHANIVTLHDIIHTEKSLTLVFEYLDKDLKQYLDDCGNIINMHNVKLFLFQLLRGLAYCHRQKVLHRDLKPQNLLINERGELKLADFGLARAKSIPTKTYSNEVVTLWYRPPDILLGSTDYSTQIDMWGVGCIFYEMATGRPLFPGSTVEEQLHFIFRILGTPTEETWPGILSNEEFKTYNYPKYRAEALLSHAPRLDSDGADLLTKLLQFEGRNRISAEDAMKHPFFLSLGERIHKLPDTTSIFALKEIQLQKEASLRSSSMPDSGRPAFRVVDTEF
Chain of Tyrosine-protein kinase ABL2 (P42684 whole entry): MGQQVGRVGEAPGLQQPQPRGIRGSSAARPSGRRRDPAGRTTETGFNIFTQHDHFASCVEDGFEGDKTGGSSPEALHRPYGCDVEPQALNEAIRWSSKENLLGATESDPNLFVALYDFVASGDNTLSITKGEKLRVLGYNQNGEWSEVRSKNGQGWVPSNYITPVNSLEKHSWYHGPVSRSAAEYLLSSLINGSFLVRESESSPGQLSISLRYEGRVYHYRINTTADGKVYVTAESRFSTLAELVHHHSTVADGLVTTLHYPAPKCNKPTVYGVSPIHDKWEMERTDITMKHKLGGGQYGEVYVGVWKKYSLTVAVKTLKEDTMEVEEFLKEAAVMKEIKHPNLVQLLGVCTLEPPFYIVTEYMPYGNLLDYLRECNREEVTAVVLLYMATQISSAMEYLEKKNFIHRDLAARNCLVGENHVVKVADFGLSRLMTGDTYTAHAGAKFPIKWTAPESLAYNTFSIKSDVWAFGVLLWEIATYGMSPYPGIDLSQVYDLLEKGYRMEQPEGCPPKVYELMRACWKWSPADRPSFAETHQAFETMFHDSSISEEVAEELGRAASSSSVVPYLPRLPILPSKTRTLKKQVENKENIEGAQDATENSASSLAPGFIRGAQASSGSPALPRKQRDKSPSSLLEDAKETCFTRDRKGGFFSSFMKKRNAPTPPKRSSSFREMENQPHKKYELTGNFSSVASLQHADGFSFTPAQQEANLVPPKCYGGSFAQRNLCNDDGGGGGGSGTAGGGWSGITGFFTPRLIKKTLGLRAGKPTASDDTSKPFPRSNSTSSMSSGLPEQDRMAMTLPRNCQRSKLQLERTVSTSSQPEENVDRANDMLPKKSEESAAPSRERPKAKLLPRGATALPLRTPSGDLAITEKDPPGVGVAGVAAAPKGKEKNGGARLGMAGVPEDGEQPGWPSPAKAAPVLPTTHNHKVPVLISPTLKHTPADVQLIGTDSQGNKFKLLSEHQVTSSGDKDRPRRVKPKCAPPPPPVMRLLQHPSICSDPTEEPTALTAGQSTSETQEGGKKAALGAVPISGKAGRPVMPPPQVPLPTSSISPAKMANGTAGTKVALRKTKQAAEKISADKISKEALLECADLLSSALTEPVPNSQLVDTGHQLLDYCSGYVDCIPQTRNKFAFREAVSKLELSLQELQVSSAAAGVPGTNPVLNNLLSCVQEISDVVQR
Chain of Serine/threonine-protein kinase MARK2 (Homo sapiens) (Q7KZI7 whole entry): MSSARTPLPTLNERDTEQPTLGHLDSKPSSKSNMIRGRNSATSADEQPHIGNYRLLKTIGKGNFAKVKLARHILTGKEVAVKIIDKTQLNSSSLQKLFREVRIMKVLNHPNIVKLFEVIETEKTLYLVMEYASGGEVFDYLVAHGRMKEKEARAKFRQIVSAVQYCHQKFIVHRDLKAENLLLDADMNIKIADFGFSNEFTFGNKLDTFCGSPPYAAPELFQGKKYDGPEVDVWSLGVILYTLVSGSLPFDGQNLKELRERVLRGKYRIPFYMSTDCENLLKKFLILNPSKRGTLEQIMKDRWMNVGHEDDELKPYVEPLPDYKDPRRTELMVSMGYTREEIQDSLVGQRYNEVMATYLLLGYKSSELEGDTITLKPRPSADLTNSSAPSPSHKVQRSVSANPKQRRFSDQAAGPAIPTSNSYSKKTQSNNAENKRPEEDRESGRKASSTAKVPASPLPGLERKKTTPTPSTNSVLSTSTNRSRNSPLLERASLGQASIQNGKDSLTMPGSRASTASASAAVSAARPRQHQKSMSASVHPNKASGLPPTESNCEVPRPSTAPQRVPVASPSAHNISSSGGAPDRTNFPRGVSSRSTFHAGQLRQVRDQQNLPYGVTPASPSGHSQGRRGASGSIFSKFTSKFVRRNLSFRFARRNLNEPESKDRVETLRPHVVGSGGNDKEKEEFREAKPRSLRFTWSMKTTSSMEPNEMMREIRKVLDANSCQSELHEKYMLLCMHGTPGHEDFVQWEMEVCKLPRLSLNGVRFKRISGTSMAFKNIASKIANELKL

CNc1cc(Oc2cc(C(=O)Nc3cc(N4CCN(C)CC4)cc(C(F)(F)F)c3)ccc2C)ncn1
inhibition [1]: 48.4%

CCN1CCN(Cc2ccc(NC(=O)c3ccc(C)c(/C=C/c4cnc5[nH]ccc5c4OC)c3)cc2C(F)(F)F)CC1
Cmax [2]: 163 ng/mL | inhibition [3]: -6.1% | IC50 [4]: 10 nM | inhibition [5]: 9.9% | inhibition [6]: 32.1% | inhibition [7]: > 92% | inhibition [8]: 12.1% | inhibition [9]: 4.4% | inhibition [10]: 14.2% | inhibition [11]: 15.4% | inhibition [12]: -0.5% | inhibition [13]: 0.2% | inhibition [14]: 48.2% | inhibition [15]: 83.3% | inhibition [16]: 15.3% | inhibition [17]: > 90% | inhibition [18]: 2.9%

CNc1cc(Oc2cc(C(=O)Nc3cc(-n4cnc(C)c4)cc(C(F)(F)F)c3)ccc2C)ncn1
inhibition [1]: 51.8%

CCN1CCN(Cc2ccc(NC(=O)c3ccc(C)c(Oc4ccnc5[nH]ccc45)c3)cc2C(F)(F)F)CC1
Cmax [2]: 316 ng/mL | inhibition [3]: 1.1% | IC50 [4]: 18 nM | inhibition [5]: -9.3% | inhibition [6]: 72.6% | inhibition [7]: > 92% | inhibition [8]: -8.8% | inhibition [9]: -3.5% | inhibition [10]: 11.3% | inhibition [11]: 12.4% | inhibition [12]: -1.6% | inhibition [13]: 11.4% | inhibition [14]: 65% | inhibition [15]: 53.3% | inhibition [16]: 11.4% | inhibition [17]: 85.5% | inhibition [18]: -1.9%
